Compounds with a hit are over-represented: about 4.9% of the library has one in this group of screens.
STAT3 blocker – STAT3 signaling inhibition | 190,000 tested, 0.89% active | inhibition, % at 5.5 µM | AID 862 | U3A cells, IL-6 STAT3-luciferase reporter, luminescence; host cell line lacks STAT1;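 active means inhibition above the mean inhibition across all screened compounds plus 3 SD, cut at about 44% in these data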
NF-kB neuron act – compounds increasing NF-kB expression in human neuronal cells. NF-kB reporter expression; active compounds read high. fold change at 12.5 µM. 190,000 tested, 1.6% active. AID 1239; in the data active means fold change above about 3.3
APP 5'UTR act – APP 5'UTR luciferase reporter activation; 190,000 tested, 1% active; SH-SY5Y APP 5'UTR luciferase reporter, luminescence; zero percent = DMSO vehicle wells; activation, % at 2 µM;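 active means activation above a set limit, based on mean plus 3 SD of controls, cut at about 140% in these data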
STAT1 inh – STAT1 signaling inhibition | NIH 3T3 STAT1-luciferase reporter, IFN-gamma, luminescence | inhibition, % at 5.5 µM | 200,000 tested, 0.35% active | AID 920;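 active means inhibition above a set limit, the mean inhibition across all tested compounds plus 3 SD, cut at about 34% in these data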
STAT3 act – increases IL-6 driven STAT3 reporter signal | U3A cells, IL-6 STAT3-luciferase reporter, luminescence; 100% = signal with IL-6 EC80 alone | activation (% of control), % at 5.6 µM | 190,000 tested, 0.91% active;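 active means activation above the screen-wide mean of compound activation plus 3 SD, cut at about 130% in these data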
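Test system: STAT3-luciferase reporter U3A cells; Detection: reporter luminescence signal; Times: 1 h compound pre-exposure, 6 h IL-6 stimulation, 37 °C; Benchmarks: IL-6-only high control; Also added: IL-6 stimulus at 33 ng/mL final.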
STAT1 act – STAT1 signaling activation; NIH 3T3 STAT1-luciferase reporter, IFN-gamma, luminescence; 100% = IFN-gamma alone, no compound; activation (% of control), % at 5.5 µM; 200,000 tested, 2.6% active;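 active means activation above the screen-wide mean activation plus 3 SD, cut at about 130% in these data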
Each line names hits and unclear results; the compound was inactive in the other large screens.

CCOc1ccc(NC(=O)CCC(=O)NNC(=O)c2ccco2)cc1	none
Cc1ccccc1-c1nnc(-c2ccccc2C)o1	NF-kB neuron act 3.71, STAT1 act 130.4
O=C(Nc1ccc(-c2nc3ccccc3o2)cc1)C1CCCO1 (configuration not stated)	NF-kB neuron act 4.2, APP 5'UTR act 233, STAT1 act 140
COc1cc(-c2nc(-c3ccccn3)no2)cc(OC)c1OC	none
O=C(CO/N=C/c1ccccc1O)N1CCc2ccccc21	none
O=C(NCc1ccco1)c1ccc([N+](=O)[O-])o1	NF-kB neuron act 5.63
Cc1ccc(/C=N/c2sc3c(c2C#N)CCC3)s1	STAT1 act 150
C/C(=N/NC(=O)c1cccs1)c1ccco1	none
O=C(Nc1nc(-c2ccccn2)cs1)c1cc2ccccc2o1	none
Cc1cc(-c2nc3ncccc3o2)ccc1N	STAT1 act 138.6
CC(C)c1cc(C(=O)N/N=C/c2cccnc2)n[nH]1	none
Fc1cccc2sc(Nc3nnc(-c4ccco4)o3)nc12	STAT1 act 132
COc1ccc(-c2cn3ccccc3n2)cc1[N+](=O)[O-]	STAT1 act 144
N#Cc1c(/N=C/c2ccco2)sc2c1CCCCC2	STAT1 act 138
COCc1[nH][nH]c(=O)c1/C=N/N1CCOCC1	none
COC(=O)c1sc2nc(-c3ccco3)ccc2c1N	APP 5'UTR act 162, STAT1 act 141
C=C(C)CSc1[nH]c(=O)cc(C)c1C#N	none
Clc1ccccc1Cn1nnc(-c2cccs2)n1	STAT1 act 143
N/C(=N\OC(=O)c1ccc(Cl)cc1Cl)c1ccccn1	STAT3 blocker 86, STAT1 inh 89
Cc1nc2ccc(NC(=O)c3sccc3C)cc2s1	NF-kB neuron act 4.71, APP 5'UTR act 162.8, STAT1 act 143.3
Clc1ccc(-c2ccc(/C=N/Nc3nncc(-c4ccccc4)n3)o2)cc1	none
CC(C)CN(C(=O)COC(=O)Cc1c[nH]c2ccccc12)C1CCS(=O)(=O)C1 (configuration not stated)	STAT3 act 133.4
CN(C)/C=C/c1oc2ccc(O)cc2c1[N+](=O)[O-]	none
O=C1c2oc3ccccc3c(=O)c2C(c2ccc(O)cc2)N1c1nccs1 (configuration not stated)	none
COC(=O)C1C(c2ccc(OC)cc2)C(C(=O)OC)S(=O)(=O)C(CCN2CCCCC2)S1(=O)=O (configuration not stated)	none
c1ccc(-c2noc(-c3ccccc3-c3ccccc3)n2)cc1	none
COc1ccc(-c2nn(C)c(=O)c3ccccc23)cc1CNC(=O)CN1CCOCC1	none (no result: NF-kB neuron act)
COc1ccc(NS(=O)(=O)c2cccc(-c3nnc4n3CCCCC4)c2)cc1	none
Cc1occc1C(=O)NNC(=S)Nc1ccccc1C(F)(F)F	STAT1 act 132.9
COc1ccccc1C(=O)OCc1ccc2sc(C)nc2c1	none (no result: NF-kB neuron act)
Cc1ccc(C(=O)Nc2ncc3c(Cl)cccc3n2)cc1	STAT3 blocker 63.1, APP 5'UTR act 140.7
CCOC(=O)c1c(C)[nH]c(C(=O)NNC(=O)c2ccccc2)c1C	NF-kB neuron act 3.4, APP 5'UTR act 164, STAT1 act 146
COc1ccc(-c2cc(C(F)F)n3ncc(C(=O)Nc4cc(C)on4)c3n2)cc1	none
COc1ccc(-n2cc(C(=O)c3ccc4ccccc4c3O)cn2)cc1	none
CN1C(=O)C(N=Nc2ccccc2C(=O)O)N(C)C1=S (configuration not stated)	none
COc1ccccc1NC(=O)Nc1ccc2c(c1)OCCO2	STAT1 act 133 (no result: APP 5'UTR act)
Cn1c(/N=C/c2c(O)ccc3ccccc23)nc2ccccc21	STAT3 act 133.7
O=C(NCc1cccnc1)c1ccc([N+](=O)[O-])o1	NF-kB neuron act 5.33
CC1(C)NC(=O)N(CC(=O)OCc2cc(=O)n3cc(Br)ccc3n2)C1=O	none
Cc1ccc(-c2nc(-c3ccccn3)no2)cc1Cl	STAT3 blocker 99, APP 5'UTR act 159, STAT1 inh 79
O=c1[nH]c(/C=C2\C=Nc3ccccc32)c(O)n1Cc1ccccc1F	NF-kB neuron act 6.9
O=C(Nc1sc2c(c1C(=O)O)CCCCC2)c1cccs1	APP 5'UTR act 174
C/C(CC(=O)Nc1cccc(C(F)(F)F)c1)=N\NC(=O)C1CCCCC1	none
COCCn1c(/C=C/c2ccccc2)nc2ccccc21	NF-kB neuron act 3.9, STAT1 act 146
C/C(=N/N=C/c1ccc(N(C)C)cc1)c1ccccc1	APP 5'UTR act 189, STAT1 act 133
CC(=O)c1cccc(CN2CCCC(CCC(=O)NCc3ccc(C)o3)C2)c1 (configuration not stated)	none
Cc1ccc(C)c(S(=O)(=O)N2CCN(c3ncccn3)CC2)c1	NF-kB neuron act 4.8
Cc1ccc(/C=N/OC(=O)c2nn(C)cc2Cl)cc1	none
Nc1cc(=O)[nH]n1C1CCCCC1	none
CN=c1scc(-c2ccccc2F)n1/N=C/c1ccc[nH]1	STAT3 blocker 110.3, STAT1 inh 96.7
Cc1ccc(C(=O)NC2CCCCCC2)cc1N1CCCC1=O	none
Cc1cccnc1NC(=O)c1c(O)c2ccccc2n(C)c1=O	STAT3 act 133
CCN(CC)CCN(Cc1cc2cc(C)ccc2[nH]c1=O)C(=S)Nc1ccccc1	none
Cc1cc(NC(=O)c2cccc(F)c2)ncc1NC(=O)c1ccco1	NF-kB neuron act 3.6, APP 5'UTR act 140
CCc1ccc(C(=O)COC(=O)[C@@H](NC(N)=O)[C@@H](C)CC)cc1	none
O=C(CCNC(=O)c1ccccc1Cl)Nc1nc(-c2ccc3ccccc3c2)cs1	none
Cc1cc(C)nc(Nc2n[nH]c(-c3ccc(N)cc3)n2)n1	STAT1 act 156 (no result: APP 5'UTR act)
c1ccc2c(c1)[nH]c1nc3nncn3nc12	none
O=C1CCC/C(=N/Nc2ccc(Cl)cc2)C1	none
Cc1oncc1-c1csc(-c2ccccc2Cl)n1	STAT1 act 143.0
C=CCOc1c(Cl)cc(CNc2nccs2)cc1OC	none
CCOC(=O)c1c(C)c(C(=O)Nc2ccc3c(c2)OCCO3)c(C)n1C	none
CCO[C@@H]1OC(C(=O)N2CCCCCCC2)=C[C@H](C2CCCCC2)[C@H]1CCCO	none (no result: STAT3 blocker, STAT3 act)
Cc1ccc(C)c(NC(=O)Cn2cnc3c(oc4ccccc43)c2=O)c1	none
Cc1cccc(Nc2nc(N)nc(CSc3nccn3C)n2)c1	STAT1 act 136.2
COc1cnc(-c2ccccn2)nc1Sc1ccc(F)cc1	none
NC(=O)c1c(NC(=S)Nc2ccccc2)sc2c1CCCC2	STAT1 act 132
COc1cc(/C=C/C(=O)OCC(=O)Nc2ccc3c(c2)OCCO3)ccc1OCC#N	none
CCC(CC)NC(=O)c1cc([N+](=O)[O-])ccc1N1CCOCC1	none

Assay outcomes as filed in PubChem.
